These results are taken from the EternaBench riboswitch data.

This data set relates to MS2 coat protein. Nature of the data set: apparent Kd, MS2 coat protein; higher = weaker binding; RNA-MaP array. The gist of the method: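 Apparent Kd was taken as the median of binding curves fitted cluster by cluster. The designed RNAs were made by transcription of sequenced DNA templates on an Illumina sequencing chip and exposed to fluorescently labeled MS2 coat protein (1.5 nM to 3 μM) at room temperature, with or without input ligand, for 0.8–1.5 h at the lowest and 10–20 min at the highest concentrations. Any design measured on fewer than 10 clusters was left out.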

Setting [1] is: designed as: OFF switch for flavin mononucleotide, no ligand.
[2] abbreviates: ligand present: flavin mononucleotide, designed as: OFF switch for flavin mononucleotide.
[3] abbreviates: designed as: ON switch for flavin mononucleotide, no ligand.
[4] abbreviates: ligand present: flavin mononucleotide, designed as: ON switch for flavin mononucleotide.
[5] abbreviates: designed as: ON switch for tryptophan, no ligand.
Where [6] appears, read: ligand present: tryptophan, designed as: ON switch for tryptophan.
The mark [7] stands for this setting: designed as: OFF switch for tryptophan, no ligand.
Where [8] appears, read: ligand present: tryptophan, designed as: OFF switch for tryptophan.
Setting [9] is: designed as: OFF switch for theophylline, no ligand.
Where [10] appears, read: ligand present: theophylline, designed as: OFF switch for theophylline.

On to “GAAAGGUGAGGAUAUACAUGAGGAUCACCCAUGUGUAGAAAUAGAAAGAAAAUCUCAAGUAGAAGGCACAAACA”, for which the “apparent Kd” value is, setting by setting: under setting [1], 11.3 nM; under setting [2], 13.7 nM.

As for “GUACCUCAAGGAUAUGCCCGAUCUUACAUGAGGAUCACCCAUGUUGGCUCAGGGCUUAGGGCAGAAGGUGAGAAGU”, the “apparent Kd” value under setting [1] came to 6.38 nM and the “apparent Kd” value under setting [2] came out at 7.52 nM.

“UAACAUGAGGAUCACCCAUGUAACCAUCUCCAAGUCGGUAGGCAGGAUAUGUACAUAAUGGAAGAACAGAAGGGCCGGUCCGAG”: the “apparent Kd” value runs as follows: under setting [3], 31.1 nM; under setting [4], 9.9 nM.

In the case of “UCACUCUGCCGAGGAUAUGCUGGGUCUGACAUGAGGAUCACCCAUGUAACGGGCAGAGUGUUCCAGCAGAAGGCGGCCAGUACC”, the “apparent Kd” value by setting is: under setting [3], 42.5 nM; under setting [4], 44.6 nM.

As for “UCCCUACCGUCGGCCGCCACUGGGUCAUACAGUUCGUAACUACAUGAGGAUCACCCAUGUGCAGCCAGGACCGGGACGCGCCUUG”, the “apparent Kd” value under setting [5] turned out to be 177 nM and the “apparent Kd” value under setting [6] worked out at 106 nM.

Regarding “ACGUUCGCGGUAUCCAACCGGUUGUACAAACGAGGACCGGUACGGCCGCCACUCGUGAUUGUACAUGAGGAUCACCCAUGUGGCA”, the “apparent Kd” value reads like this: under setting [7], 17.6 nM; under setting [8], 17.2 nM.

In the case of “AGCUCGUAGACAUGAGGAUCACCCAUGUAGAUCAAGAAAUUCAAGGAUAUUGGGAGUAAGCCGUGCAAGAAGGUGAGACUAGAU”, the “apparent Kd” value runs as follows: under setting [3], 57 nM; under setting [4], 45.2 nM.

For “GUAAAACUGUAAGGAUAUGAUGAACUUUAACCCUCAGAAGGAACACCACAUGAGGAUCACCCAUGUUAGGAAAGCAACUUGUUG”, the “apparent Kd” value under setting [3] was found to be 14.1 nM and the “apparent Kd” value under setting [4] was found to be 13.8 nM.

For “ACAUCCACCAAGAAGGCUGGUGCGGCACUUAAGUCGUUCACAUGAGGAUCACCCAUGUCGUAUACAGAGGAUAUUGAGGUUUUC”, the “apparent Kd” value by setting is: under setting [1], 39.1 nM; under setting [2], 38.7 nM.

As for “ACUUACGGAAAGAAGGAGGGACAGUCACGGCGGGCGGACCACAUGAGGAUCACCCAUGUGCGAGCCUAGGAUAUUUAGGGUAGC”, the “apparent Kd” value under setting [1] was 7.19 nM and the “apparent Kd” value under setting [2] turned out to be 7.23 nM.

Consider “AUAGAACAUGAGGAUCACCCAUGUAGAAAAUCAGCAGGAUAUGUGAUCACUCCGUAAUUGACAGAAGGGCUAACAA”, for which the “apparent Kd” value reads like this: under setting [3], 68.2 nM; under setting [4], 28.8 nM.

As to “AUCGGCGCACAGAAGGGACGAUCAAACUGCUGAUCACAUGAGGAUCACCCAUGUUGUUUGGAUAGUCAGGAUAUGUUGACCAUG”, the “apparent Kd” value under setting [1] was 17.6 nM and the “apparent Kd” value under setting [2] is 16 nM.

For the sequence “AUUGUCAAGUCGGCCGCCACUUCUGCCAUGGCCACCAGUCGACAUGAGGAUCACCCAUGUCUCUUAAGGACCGGGACUUUCAAUU”, the “apparent Kd” value amounted to 13.2 nM under setting [5] and 12.1 nM under setting [6].

With “GAGCGCAGUUUACAACAUACUAACACAGAUACCAGAAAUUUUAUGUUCCCUUGGCAGCUGACAACAUGAGGAUCACCCAUGUGCU”, the “apparent Kd” value by setting is: under setting [9], 17.1 nM; under setting [10], 17.7 nM.

Take “GACAGAAGGUAGAAGGUGGUUCUCCUCACCCACUUUGAGGACAUGAGGAUCACCCAUGUCAAAACCAAGGAUAUACUACGUCGU”: the “apparent Kd” value under setting [3] came out at 89.8 nM and the “apparent Kd” value under setting [4] is 18.2 nM.

In the case of “AGGAGGCAUAAGAAGGGUACAUGUAUUGGGUGUACAGGAUAUUACAGGUGCCGCACAUGAGGAUCACCCAUGUUAUCAUUGUGC”, the “apparent Kd” value came to 39 nM under setting [1] and 34 nM under setting [2].

On to “CUCUACAUGAGGAUCACCCAUGUAUUAAUACAACUGGGUGCUAGAAGGUGCACUUAAGAAUAGGGCAAGGAUAUAGACCGUUCA”, for which the “apparent Kd” value amounted to 158 nM under setting [1] and 77.4 nM under setting [2].

On to “GGAACGAUCACUUCUUUAUCUAAGGCGGAUACCAGUCCUCGGUUUGACCCUUGGCAGCCGACAACAUGAGGAUCACCCAUGUUCU”, for which the “apparent Kd” value is, setting by setting: under setting [9], 15.6 nM; under setting [10], 20.4 nM.

With “AUGUCACAUGAGGAUCACCCAUGUAUGGAUACCAGUUUAGUGAAUAACCCUUGGCAGCCAAGGAUGCGACAGAAAUCCGGAAAAC”, the “apparent Kd” value is, setting by setting: (designed as: ON switch for theophylline, no ligand) 21.3 nM; (ligand present: theophylline, designed as: ON switch for theophylline) 21.1 nM.

In the case of “GAUCCGUACCAGACCUUCAAUGGACUCAGUCGAGGACCGGUACGGCCGCCACUCGGAGAAGAACAUGAGGAUCACCCAUGUGAUG”, the “apparent Kd” value was determined as 36.3 nM under setting [7] and 53.8 nM under setting [8].
